The results in this text go back to ChEMBL document CHEMBL1153087, “Synthesis of 4-thiophen-2'-yl-1,4-dihydropyridines as potentiators of the CFTR chloride channel” (Bioorg Med Chem, 2009).

Active and inactive are the calls of the source. The rule behind the calls is not given here.

Holding throughout (format): cell-based
Data set [1] can be described thus: Binding affinity to CFTR deltaF508 mutant expressed in FRT cells coexpressing halide sensitive YFP-H148Q/I152L mutant protein by iodide influx assay. In outline: (§1)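 FRT cells stably co-expressing ΔF508-CFTR and YFP-H148Q/I152L, held 20–24 h at 27 °C and assayed 48 h after plating. PBS wash, then 30 min with forskolin plus compound. 14-s YFP read (ex 500, em 535 nm) around iodide injection (100 mM final). Initial slope dF/dt extrapolated by exponential fit of final 10 s. Dose–response Hill fit gave apparent Kd and maximal effect.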

Another data set has as its system FRT. Put plainly: Potentiation of CFTR deltaF508 mutant expressed in FRT cells coexpressing halide sensitive YFP-H148Q/I152L mutant protein assessed as channel activation by iodide influx assay. In outline: as §1
For data set [2], the target named is Voltage-gated L-type calcium channel (Rattus norvegicus, UniProt P22002+Q02485+P27732). Put plainly: Inhibition of L-VDCC in rat H9C2 cells assessed as effect on calcium level by Fluo-4 fluorescence assay.

In the case of `C=CCOC(=O)C1=C(C)NC(C)=C(C(=O)OCC=C)C1c1ccc([N+](=O)[O-])s1`, the Kd in data set [1] came to 3.8 µM.
Regarding `CC1=C(C(=O)OCc2ccccc2)C(c2ccc([N+](=O)[O-])s2)C(C(=O)OCc2ccccc2)=C(C)N1`, in data set [1], the affinity, expressed as Kd, was 13.1 µM and the negative logarithm of the Kd (pKd) is recorded as 4.88.
Consider `COC(=O)C1=C(C)NC(C)=C(C(=O)OC)C1c1ccc(C)s1`, for which, in data set [1], binding was put at a Kd of 6 µM and the pKd is listed as 5.22. Also, in the data set with FRT, the outcome was Active. Also, the “inhibition (INH)” value in data set [2] was “Not Active”.
Consider `COC(=O)C1=C(C)NC(C)=C(C(=O)OC)C1c1cccs1`, for which, in data set [1], the equilibrium dissociation constant (Kd) worked out at 9.5 µM and the negative-log Kd (pKd) is 5.02. Besides, the “inhibition (INH)” value in data set [2] is “Not Active”.
For `C=CCOC(=O)C1=C(C)NC(C)=C(C(=O)OCC=C)C1c1cc(-c2ccccc2)cs1`, in data set [1], binding was put at a Kd of 1.5 µM and the pKd was 5.82. The outcome with FRT was Active.
`CCOC(=O)C1=C(C)NC(C)=C(C(=O)OCC)C1c1sccc1C`: in data set [1], the affinity, expressed as Kd, was 5.7 µM and the pKd amounted to 5.24.
As to `COC(=O)C1=C(C)NC(C)=C(C(=O)OC)C1c1sccc1C`, in data set [1], binding was characterised by a dissociation constant (Kd) of 3.1 µM and the negative logarithm of the Kd (pKd) was 5.51. Besides, the outcome in the data set on FRT was inactive.
For `CCOC(=O)C1=C(C)NC(C)=C(C(=O)OCc2ccccc2)C1c1sccc1SCC(=O)OC` (stereo unspecified), in data set [1], the equilibrium dissociation constant (Kd) stood at 0.3 µM and the pKd came to 6.52. Moreover, the “inhibition (INH)” value in data set [2] is recorded as “Active”.
In data set [1], `C=CCOC(=O)C1=C(C)NC(C)=C(C(=O)OCC)C1c1sccc1SCC(=O)OC` (stereo unspecified) yielded a Kd of 1.9 µM and a pKd of 5.72. In addition, in data set [2], the “inhibition (INH)” value is “Active”.
In data set [1], `CCOC(=O)C1=C(C)NC(C)=C(C(=O)OCc2ccccc2)C1c1sccc1C` (stereo unspecified) had a dissociation constant Kd of 0.5 µM and a negative-log Kd (pKd) of 6.3. The “inhibition (INH)” value in data set [2] is listed as “Active”.
Consider `COC(=O)C1=C(C)NC(C)=C(C(=O)OC)C1c1ccc(C)o1`, for which, in data set [1], the affinity, expressed as Kd, was 6 µM and the pKd is 5.22. For the same compound, in the data set with FRT, the outcome was Active. Also, in data set [2], the “inhibition (INH)” value is listed as “Not Active”.
In data set [1], `C=CCOC(=O)C1=C(C)NC(C)=C(C(=O)OCC=C)C1c1sccc1C` displayed a Kd of 1 µM and a pKd of 6. The result in the data set with FRT was Active.
In data set [1], `CC1=C(C(=O)OCc2ccccc2)C(c2cc(-c3ccccc3)cs2)C(C(=O)OCc2ccccc2)=C(C)N1` showed a Kd of 16.5 µM and a pKd of 4.8. In addition, in the data set on FRT, the result was Active.
Turning to `C=CCOC(=O)C1=C(C)NC(C)=C(C(=O)OCC=C)C1c1sccc1SCC(=O)OC`, in data set [1], the equilibrium dissociation constant (Kd) is 1.3 µM and the pKd was determined as 5.89. In addition, the outcome with FRT was Active.
In data set [1], `COC(=O)C1=C(C)NC(C)=C(C(=O)OC)C1c1ccc([N+](=O)[O-])s1` displayed a Kd of 8.3 µM. The result in the data set on FRT was Active.
For `CC1=C(C(=O)OCc2ccccc2)C(c2sccc2C)C(C(=O)OCc2ccccc2)=C(C)N1`, in data set [1], the Kd was 0.7 µM and the negative logarithm of the Kd (pKd) stood at 6.15. For the same compound, in the data set with FRT, the outcome was Active.
In the case of `COC(=O)CSc1ccsc1C1C(C(=O)OCc2ccccc2)=C(C)NC(C)=C1C(=O)OCc1ccccc1`, the affinity in data set [1], expressed as Kd, was 0.3 µM. Besides, the outcome with FRT was Active.
In data set [1], `C=CCOC(=O)C1=C(C)NC(C)=C(C(=O)OCC)C1c1sccc1C` (stereo unspecified) had a Kd of 0.3 µM and a pKd of 6.52. Moreover, the “inhibition (INH)” value in data set [2] is listed as “Active”.
`O=c1c(-c2ccc(O)cc2)coc2cc(O)cc(O)c12` [GENISTEIN]: the Kd in data set [1] came out at 16.7 µM.

The Kd is a measure of binding affinity in units of concentration. Higher therefore signals lower affinity. As usually defined, the pKd is −log10 of the Kd, conventionally taken in molar units. A low value points to a high Kd.
